Source: PubChem
Most compounds without a hit are left out; they make up all but 3% or so of the library.
TRPC4 potent = allosteric potentiators of mouse TRPC4 channel; HEK293 TRPC4beta/mu-opioid, DAMGO EC20, Fluo-4 Ca2+ flux; active compounds read high; AID 2227; Q9QUQ5; B-score at 10 µM; actives 0.42% (n = 310,000);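 active = B-score of calcium response area above 5 SD of library B-scores, with initial fluorescence ratio within 5 SD of library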;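 also: B-score of integrated fluorescence ratio over time as area under calcium response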
Target sequence (Q9QUQ5 whole entry, looked up): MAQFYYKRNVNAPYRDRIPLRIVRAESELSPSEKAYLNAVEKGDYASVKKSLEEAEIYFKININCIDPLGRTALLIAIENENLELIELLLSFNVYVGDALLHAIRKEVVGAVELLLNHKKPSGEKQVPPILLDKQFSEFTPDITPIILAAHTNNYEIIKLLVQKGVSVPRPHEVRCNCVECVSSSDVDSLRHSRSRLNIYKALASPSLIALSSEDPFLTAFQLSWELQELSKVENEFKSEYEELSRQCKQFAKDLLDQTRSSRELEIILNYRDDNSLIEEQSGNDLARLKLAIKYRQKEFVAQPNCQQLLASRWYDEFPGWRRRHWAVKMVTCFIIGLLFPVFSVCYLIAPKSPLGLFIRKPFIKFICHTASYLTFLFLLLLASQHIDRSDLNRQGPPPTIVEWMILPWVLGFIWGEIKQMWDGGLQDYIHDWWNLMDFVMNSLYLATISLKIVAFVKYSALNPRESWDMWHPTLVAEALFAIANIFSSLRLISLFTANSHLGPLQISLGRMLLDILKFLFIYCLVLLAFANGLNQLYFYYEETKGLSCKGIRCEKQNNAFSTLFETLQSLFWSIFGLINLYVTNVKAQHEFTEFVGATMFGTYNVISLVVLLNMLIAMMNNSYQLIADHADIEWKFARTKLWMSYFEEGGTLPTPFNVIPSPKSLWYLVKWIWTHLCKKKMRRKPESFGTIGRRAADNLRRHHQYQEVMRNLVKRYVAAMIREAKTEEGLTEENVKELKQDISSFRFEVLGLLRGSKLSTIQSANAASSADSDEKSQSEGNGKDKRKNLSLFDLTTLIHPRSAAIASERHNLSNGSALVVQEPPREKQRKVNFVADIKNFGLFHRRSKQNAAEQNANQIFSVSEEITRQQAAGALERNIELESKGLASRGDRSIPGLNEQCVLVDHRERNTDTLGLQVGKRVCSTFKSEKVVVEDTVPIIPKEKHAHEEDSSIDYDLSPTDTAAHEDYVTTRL
TRPC4 inh = inhibitors of mouse TRPC4 channel; Q9QUQ5; HEK293 TRPC4beta/mu-opioid, DAMGO-evoked Fluo4 calcium flux; active compounds read low; B-score at 10 µM; actives 0.39% (n = 300,000); AID 2247;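 active = B-score over 3 SD under the library average, no early fluorescence shift, positive overall ratio signal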
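Assay system: HEK293 cells with stable TRPC4beta plus mu-opioid receptor expression; Probe or stimulus: DAMGO in two steps, submaximal then maximal; Dosing: single-point compound dosing; Measured by: Fluo4 calcium-dye fluorescence, kinetic read; Read-out basis: B score from integrated Fluo4 fluorescence ratio.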
TRPC6 act = activators of mouse TRPC6 channel; Q61143; HEK293-TRPC6 membrane potential dye fluorescence; active compounds read high; B-score at 10 µM; actives 0.13% (n = 310,000); AID 2550;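 active = B-score of the integrated fluorescence ratio above library mean plus 3 SD, and starting fluorescence ratio within library mean plus 5 SD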;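 also: higher score means more depolarization so channel activation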
TRPC6 inhibitor = mouse TRPC6 channel inhibition | Q61143 | HEK293-TRPC6, membrane potential dye, ACh-evoked depolarization; active compounds read low | B-score at 10 µM | actives 1.1% (n = 310,000);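 active = B-score under library mean minus 3 SD, initial fluorescence not abnormally high, positive integrated signal ratio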;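 also: B-score derived from integrated fluorescence ratio over the kinetic read; more negative B-score means stronger inhibition of depolarization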
TRPC4 act = activators of mouse TRPC4 channel; B-score at 10 µM; actives 0.49% (n = 310,000); HEK293 TRPC4beta/mu-opioid, Fluo4 calcium fluorescence; active compounds read high; Q9QUQ5; AID 2237;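 active = B-score above 5 SD of library B-scores, and initial fluorescence ratio not above library mean plus 5 SD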;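 also: positive B-score marks a calcium rise read as TRPC4 activation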
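Assay system: HEK293 stable line with TRPC4beta plus mu-opioid receptor. Times: dye 45 min RT, read 110 s. Measured by: kinetic Fluo4 calcium fluorescence. Measure: B score of integrated ratio. Controls: assay buffer as low control, maximal DAMGO as high control.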
Kir21 block = inhibitors of mouse Kir2.1 inward-rectifier potassium channel. P35561. HEK293-Kir2.1, FluxOR thallium flux fluorescence; active compounds read low. B-score at 10 µM. actives 0.85% (n = 310,000). AID 1672;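 active = fluorescence ratio B-score at or below minus 3 SD of library scores, with starting-brightness B-score within 2 SD, cut at about -4.2 in these data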;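 also: channel flux triggered by added potassium and thallium sulfate stimulus; B-score of peak minus minimum fluorescence over baseline after thallium stimulus; more negative B-score means stronger Kir2.1 block with less thallium influx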
TRPC4 spec 2 = mouse TRPC4 off-target activity of TRPC6 inhibitors, second screen; shares compounds with TRPC6 inhibitor; HEK293 TRPC4/MOR, membrane potential dye fluorescence; channel activated by saturating DAMGO dose; inhibition, % at 10 µM; actives 42% (n = 920); AID 2776;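 active = compounds whose fluorescence signal differed from control wells by over 3 SD, either direction, in both duplicate plates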
TRPC4 spec = mouse TRPC4 off-target activity of TRPC6 inhibitors | HEK293 TRPC4/mu-opioid, membrane potential fluorescence | actives 61% (n = 920) | activity change, negative = inhibition, % at 10 µM | shares compounds with TRPC6 inhibitor;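 active = rise or fall in signal beyond 3 SD of buffer-only wells in both replicate plates, either sign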;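 also: integrated kinetic ratio of fluorescence range over baseline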
HEK293 MPD ctr 2-1 = second check of TRPC6 inhibitor effects in parental HEK293 cells. shares compounds with TRPC6 inhibitor. parental HEK293 membrane potential dye fluorescence; maximal acetylcholine challenge after compound addition. signal change vs control, % at 10 µM. actives 31% (n = 920). AID 2779;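 active = membrane potential signal moving either way by over 3 SD of the maximum-effect control, in both duplicate plates, meaning non-specific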
HEK293 MPD ctr-1 = checks TRPC6 inhibitor effects in parental HEK293 cells; actives 60% (n = 920); AID 2780; membrane potential signal change, % at 10 µM; parental HEK293 membrane potential dye fluorescence; shares compounds with TRPC6 inhibitor;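 active = membrane potential signal shifting up or down by more than 3 SD of buffer-only wells, on both duplicate plates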
HEK293 MPD ctr-2 = parental HEK293 nonspecific activity of TRPC6 modulators; actives 51% (n = 2,400); membrane potential signal change, % at 10 µM; AID 488924; membrane potential dye fluorescence; shares compounds with TRPC6 inhibitor;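 active = membrane potential signal moves up or down beyond 5 SD from buffer-only wells, on both duplicate plates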
HEK293 MPD ctr 2-2 = second counter-screen for TRPC6 modulators: effect in parental HEK293 cells. shares compounds with TRPC6 inhibitor. membrane potential dye fluorescence; after compound, maximal acetylcholine stimulation. inhibition, % at 10 µM. actives 14% (n = 2,400). AID 488926;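 active = membrane potential signal drops by more than 5 SD from the mean control signal, in both duplicate plates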;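 also: plate controls were acetylcholine ECmax control wells for no effect and buffer only wells for full effect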
TRPC4/MOR mod = tests whether TRPC6 modulators also affect mouse TRPC4; shares compounds with TRPC6 inhibitor; HEK293 TRPC4/mu-opioid, membrane potential fluorescence; percent change from control (negative = decrease, positive = increase), % at 10 µM; actives 69% (n = 2,400); AID 488927;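 active = membrane potential signal moved up or down beyond 5 SD of buffer control wells, in both duplicate plates, actives on both sides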;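 also: plate controls were assay buffer wells for no effect and DAMGO maximal-effect wells for full effect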
TRPC4/MOR inh 2 = mouse TRPC4 off-target activity of TRPC6 modulators, second screen; shares compounds with TRPC6 inhibitor; HEK293 TRPC4/mu-opioid, membrane potential dye fluorescence; stimulated with maximal-effect DAMGO; inhibition, % at 10 µM; actives 55% (n = 2,400);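 active = drop in membrane potential signal beyond 5 SD of the control wells in both duplicate plates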;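 also: TRPC4 counter screen for TRPC6 hits run under conditions tuned for TRPC6 not TRPC4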
TRPC6 block conf = mouse TRPC6 inhibitor confirmation | shares compounds with TRPC6 inhibitor | HEK293-TRPC6, membrane potential dye, ACh-evoked depolarization | inhibition, % at 10 µM | actives 43% (n = 3,300);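 active = fluorescence ratio falls more than 5 SD below the full-stimulation control mean, in both duplicate runs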;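 also: integrated fluorescence ratio of peak minus minimum over baseline after agonist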
TRPC6 act conf = confirmation of mouse TRPC6 activators; shares compounds with TRPC6 inhibitor; HEK293-TRPC6 membrane potential dye fluorescence, FDSS; activation, % at 10 µM; actives 11% (n = 2,800);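 active = ratio signal rise beyond 5 SD above unstimulated control wells' mean, seen in both duplicate runs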;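 also: plate controls were buffer EC0 wells for no effect and acetylcholine ECmax response for full effect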
* hit, by the source's call; i = inactive; / = not tested or not shown; + = active, no number; ! = a repeat was not active.

SMILES	TRPC4 potent	TRPC4 inh	TRPC6 act	TRPC6 inhibitor	TRPC4 act	Kir21 block	TRPC4 spec 2	TRPC4 spec	HEK293 MPD ctr 2-1	HEK293 MPD ctr-1	HEK293 MPD ctr-2	HEK293 MPD ctr 2-2	TRPC4/MOR mod	TRPC4/MOR inh 2	TRPC6 block conf	TRPC6 act conf
CCOc1ccc(C(=O)C(C)OC(=O)CN2C(=O)NC(C)(C)C2=O)cc1 (stereo not drawn)	i	i	i	i	i	0.74	/	/	/	/	/	/	/	/	/	/
S=C(NCCc1ccccc1)NC1CC2CCC(C1)N2Cc1ccccc1 (stereo not drawn)	i	i	i	i	i	-2.5	/	/	/	/	/	/	/	/	/	/
[O-][N+]1=c2ccc(Nc3ccccc3)cc2=NC12CCCCC2	i	i	i	-6.7*	i	1.3	/	/	/	/	-206%*	i	-29%*	41%*	i	i
O=[N+]([O-])c1ccc(OCCCCN2CCc3ccccc3C2)cc1	i	i	i	-8.4*	i	-0.9	44%*	i	i	i	/	/	/	/	i	i
CN1CCCC1CCNc1ccc2sc3ccccc3c(=O)c2c1 (stereo not drawn)	i	i	30*	-6.3*	75*	-15	/	/	/	/	794%*	i	148%*	67%*	i	318%*
N#Cc1cccc(S(=O)(=O)N2CCN(c3ccnc4cc(Cl)ccc34)CC2)c1	i	i	i	i	i	0.17	/	/	/	/	/	/	/	/	/	/
CCOC(=O)c1nc(SC)n(C)c1C(=O)OCC	i	i	i	i	i	-0.89	/	/	/	/	/	/	/	/	/	/
CCOc1ccc(N(C)S(=O)(=O)c2ccc3[nH]cc(C(=O)NCC(OC)OC)c(=O)c3c2)cc1	i	i	i	-5.5*	i	-0.6	/	/	/	/	i	i	i	i	i	i
COc1ccc(S(=O)(=O)NCC(=O)NCc2cc(=O)n(C)c(=O)n2C)cc1	i	i	i	i	i	-0.15	/	/	/	/	/	/	/	/	/	/
Cc1ccc2c(c1)NC(=O)C(CC(=O)NCCCN1CCCCC1C)O2 (stereo not drawn)	i	i	i	i	i	0.19	/	/	/	/	/	/	/	/	/	/
CCOc1ccc(S(=O)(=O)N2CCCCC2)cc1NC(=O)C1CSC2(C)CCC(=O)N12 (stereo not drawn)	i	i	12*	-8.3*	i	-0.32	/	/	/	/	152%*	i	33%*	i	68%*	106%*
CCCOP(=O)(c1ccc(N(C)C)cc1)C(O)c1ccccc1OC (stereo not drawn)	i	i	i	i	i	0.02	/	/	/	/	/	/	/	/	/	/
O=C(c1ccc(Cl)c(S(=O)(=O)Nc2ccc(F)cc2)c1)N1CCN(c2ccccn2)CC1	i	i	i	-10*	i	1	i	9.5%*	i	4.3%*	/	/	/	/	i	i
Cc1cc(Nc2cccc([N+](=O)[O-])c2)c2ccccc2n1	i	i	i	-8.1*	i	-1.4	/	/	/	/	-164%*	i	-34%*	52%*	46%*	i
Cn1c(=O)c(C(=O)Nc2ccccn2)c(O)c2ccccc21	i	i	i	-8.7*	i	0.32	i	-21%*	i	-327%*	/	/	/	/	i	i
CN(CC(=O)Nc1ccccc1C(F)(F)F)C(=O)c1ccc(N2C(=O)CCC2=O)cc1	i	i	i	i	i	-1.3	/	/	/	/	/	/	/	/	/	/
CC12CCC(C/C1=N/O)C2(C)CBr (stereo not drawn)	i	i	i	i	i	0	/	/	/	/	/	/	/	/	/	/
COc1cc(OC)c2nc(C)c3c(c2c1)N(c1ccc(O)cc1)CC3	i	i	i	-7.2*	i	-2.5	/	/	/	/	-174%*	101%*	-18%*	42%*	i	i
COc1ccc(-c2nc3ccccc3c(=O)n2CCOc2cc(C)ccc2C)cc1	i	i	i	i	i	0.08	/	/	/	/	/	/	/	/	/	/
CC(C)C(NC(=O)c1ccc(C(C)(C)C)cc1)C(=O)NCCc1ccccn1 (stereo not drawn)	i	i	i	i	i	0.6	/	/	/	/	/	/	/	/	/	/
CCOc1ccccc1NC1=C(Cl)C(=O)N(Cc2ccccc2)C1=O	i	i	i	i	i	-1.5	/	/	/	/	/	/	/	/	/	/
Fc1cccc(CCN2CCNC[C@@H]2Cc2ccccc2)c1	i	i	i	-5.4*	i	0.64	/	/	/	/	i	i	i	39%*	i	i
CCOC(=O)c1cn(C2CC2)c2c(F)c(NCCCN(C)C)c(F)cc2c1=O	i	i	i	-7.4*	i	-0.59	i	-23%*	0.0%*	-436%*	/	/	/	/	67%*	i
CCOC(=O)C1=C(C)N=c2s/c(=C/c3ccc(OCC(=O)O)cc3)c(=O)n2C1c1ccc(OC)cc1OC (stereo not drawn)	i	i	16*	i	i	0.38	/	/	/	/	+	i	62%*	i	i	132%*
Nc1ccccc1SCCS(=O)(=O)c1ccc(Cl)cc1	i	i	i	i	i	-0.36	/	/	/	/	/	/	/	/	/	/
CCN(c1ccccc1)S(=O)(=O)c1cccc(C(=O)N2CCN(S(=O)(=O)c3ccccc3)CC2)c1	i	i	i	-11*	i	0.58	i	i	i	i	/	/	/	/	i	/
CCOC(=O)c1nc2cc3n(c(C)c-2c1C)C(C)C(C)=C3C (stereo not drawn)	i	i	i	-8.1*	i	0.39	70%*	7.3%*	-192%*	i	/	/	/	/	i	i
